According to ChEMBL document CHEMBL1933027, “Time-dependent botulinum neurotoxin serotype A metalloprotease inhibitors” (Bioorg Med Chem, 2011):
The source made the active and inactive calls. The calls are words filed in the database; no cut-off is given here.

How the values were obtained:
[1] = target: T1, Botulinum neurotoxin type A (Clostridium botulinum, UniProt P0DPI0); assay: Inhibition of Clostridium botulinum BoNT/A light chain-mediated SNAP-25 substrate cleavage after 40 mins by FRET assay
Outline: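 Recombinant BoNT/A LC at 2 nM was incubated with 20 μM SNAP-25 peptide (AA 187–203, DnpK/daciaC-labelled) for 40 min at 37 °C. Cleaved-substrate fluorescence was read at 485 nm with excitation at 398 nm. IC50 is the compound concentration giving 50% inhibition, averaged over two experiments.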

Lethal factor = target: T2, Lethal factor (Bacillus anthracis, UniProt P15917); assay: Inhibition of Bacillus anthracis lethal factor using MCA-KKVYPYPME[dnp]Kamide peptide substrate after 30 mins by FRET assay
T2 sequence (P15917 whole entry): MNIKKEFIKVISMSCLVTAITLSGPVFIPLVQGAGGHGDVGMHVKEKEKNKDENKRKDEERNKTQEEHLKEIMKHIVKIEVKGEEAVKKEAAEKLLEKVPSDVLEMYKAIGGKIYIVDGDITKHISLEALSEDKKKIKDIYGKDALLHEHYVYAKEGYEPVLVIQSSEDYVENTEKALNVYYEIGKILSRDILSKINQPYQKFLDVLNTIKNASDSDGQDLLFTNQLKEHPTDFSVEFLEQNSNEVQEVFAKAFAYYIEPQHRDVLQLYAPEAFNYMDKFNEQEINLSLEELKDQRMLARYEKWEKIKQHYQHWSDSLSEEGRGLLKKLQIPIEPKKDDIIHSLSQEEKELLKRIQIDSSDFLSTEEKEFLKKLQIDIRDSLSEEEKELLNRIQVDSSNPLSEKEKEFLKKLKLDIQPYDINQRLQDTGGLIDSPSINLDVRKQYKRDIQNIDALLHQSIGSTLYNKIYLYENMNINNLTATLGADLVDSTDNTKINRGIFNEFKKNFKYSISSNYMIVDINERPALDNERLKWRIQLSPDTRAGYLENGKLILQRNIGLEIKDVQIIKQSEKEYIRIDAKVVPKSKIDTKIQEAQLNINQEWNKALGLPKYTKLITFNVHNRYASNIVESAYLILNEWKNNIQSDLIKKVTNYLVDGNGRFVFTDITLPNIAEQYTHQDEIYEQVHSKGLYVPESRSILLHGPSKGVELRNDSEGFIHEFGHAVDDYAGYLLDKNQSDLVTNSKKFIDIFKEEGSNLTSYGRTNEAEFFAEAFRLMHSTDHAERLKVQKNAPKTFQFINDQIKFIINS

[2] = target: Matrix metalloproteinase-9 (Homo sapiens, UniProt P14780); assay: Inhibition of human MMP9
[3] = target: Botulinum neurotoxin type A (Clostridium botulinum) (UniProt P0DPI0); assay: Inhibition of clostridium botulinum BoNT/A-mediated SNAP-25 substrate cleavage in chicken neurons at 30 uM preincubated for 15 mins before substrate addition
[4] = target: Botulinum neurotoxin type A (Clostridium botulinum) (UniProt P0DPI0); assay: Inhibition of Clostridium botulinum BoNT/A light chain-mediated SNAP-25 substrate cleavage preincubated for 15 mins in presence of cysteine before substrate addition by FRET assay
Outline: (§1)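 The potential inactivator (2.5 or 5 mM) was preincubated with compound in the assay mixture for 15 min at 37 °C. 17-mer SNAP-25 substrate and BoNT/A LC were then added, and activity was read in the FRET assay (37 °C, 40 min, ex 398/em 485 nm).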

[5] = target: T3, Botulinum neurotoxin type B (Clostridium botulinum, UniProt P10844); assay: Inhibition of Clostridium botulinum BoNT/B light chain after 40 mins by FRET-based assay
T3 sequence (P10844 whole entry): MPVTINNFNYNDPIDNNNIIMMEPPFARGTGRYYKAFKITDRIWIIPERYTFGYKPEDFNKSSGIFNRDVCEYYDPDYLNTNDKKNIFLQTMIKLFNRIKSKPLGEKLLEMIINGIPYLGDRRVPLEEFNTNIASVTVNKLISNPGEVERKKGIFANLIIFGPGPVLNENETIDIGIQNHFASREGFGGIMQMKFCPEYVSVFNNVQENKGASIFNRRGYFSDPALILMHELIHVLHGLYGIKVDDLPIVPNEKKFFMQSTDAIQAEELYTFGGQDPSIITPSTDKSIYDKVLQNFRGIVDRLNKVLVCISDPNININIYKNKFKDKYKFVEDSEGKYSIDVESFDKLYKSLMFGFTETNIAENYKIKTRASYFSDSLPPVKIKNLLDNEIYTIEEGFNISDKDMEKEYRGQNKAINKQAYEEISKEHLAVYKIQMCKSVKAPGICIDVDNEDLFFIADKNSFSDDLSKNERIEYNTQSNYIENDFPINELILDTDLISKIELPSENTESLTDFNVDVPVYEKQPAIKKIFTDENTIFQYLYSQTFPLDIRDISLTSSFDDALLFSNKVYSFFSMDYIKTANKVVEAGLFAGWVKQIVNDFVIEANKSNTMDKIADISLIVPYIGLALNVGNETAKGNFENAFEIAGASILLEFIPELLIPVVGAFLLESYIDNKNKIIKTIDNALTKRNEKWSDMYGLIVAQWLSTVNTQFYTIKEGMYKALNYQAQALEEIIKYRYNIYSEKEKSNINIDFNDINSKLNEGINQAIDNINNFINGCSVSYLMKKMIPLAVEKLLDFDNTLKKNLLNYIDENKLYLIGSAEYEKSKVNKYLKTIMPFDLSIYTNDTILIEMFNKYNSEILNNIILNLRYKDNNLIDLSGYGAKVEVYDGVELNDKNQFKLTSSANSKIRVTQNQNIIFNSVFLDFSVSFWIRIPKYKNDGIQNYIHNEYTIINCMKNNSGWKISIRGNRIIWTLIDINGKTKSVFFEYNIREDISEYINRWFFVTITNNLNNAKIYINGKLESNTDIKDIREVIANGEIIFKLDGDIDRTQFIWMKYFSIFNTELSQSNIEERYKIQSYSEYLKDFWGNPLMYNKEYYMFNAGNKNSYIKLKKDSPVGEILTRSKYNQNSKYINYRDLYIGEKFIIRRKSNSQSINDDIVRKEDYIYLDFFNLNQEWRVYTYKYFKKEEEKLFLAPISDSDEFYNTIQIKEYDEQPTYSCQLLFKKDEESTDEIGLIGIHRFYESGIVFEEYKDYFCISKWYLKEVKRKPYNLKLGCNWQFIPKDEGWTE

Interstitial collagenase = target: T4, Interstitial collagenase (Homo sapiens, UniProt P03956); assay: Inhibition of human MMP1
T4 sequence (P03956 whole entry): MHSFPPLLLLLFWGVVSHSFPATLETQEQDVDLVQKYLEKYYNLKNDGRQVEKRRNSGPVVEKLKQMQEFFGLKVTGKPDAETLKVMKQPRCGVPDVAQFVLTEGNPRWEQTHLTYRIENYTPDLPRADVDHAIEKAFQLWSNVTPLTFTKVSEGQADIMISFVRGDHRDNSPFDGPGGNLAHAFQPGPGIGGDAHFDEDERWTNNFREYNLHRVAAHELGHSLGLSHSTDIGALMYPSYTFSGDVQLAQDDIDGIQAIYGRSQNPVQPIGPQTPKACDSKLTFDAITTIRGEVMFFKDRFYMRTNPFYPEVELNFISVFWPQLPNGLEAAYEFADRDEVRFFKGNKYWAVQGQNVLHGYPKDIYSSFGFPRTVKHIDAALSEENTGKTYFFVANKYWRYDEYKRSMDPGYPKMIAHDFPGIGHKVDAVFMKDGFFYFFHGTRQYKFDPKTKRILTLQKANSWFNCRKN

[6] = target: 72 kDa type IV collagenase (Homo sapiens, UniProt P08253); assay: Inhibition of human MMP2
[7] = target: Botulinum neurotoxin type A (Clostridium botulinum) (UniProt P0DPI0); assay: Inhibition of Clostridium botulinum BoNT/A light chain-mediated SNAP-25 substrate cleavage preincubated for 15 mins in presence of glutathione before substrate addition by FRET assay; outline: as §1
[8] = target: Botulinum neurotoxin type A (Clostridium botulinum) (UniProt P0DPI0); assay: Inhibition of clostridium botulinum BoNT/A light chain assessed as residual activity using SNAP-25 as substrate at 50 uM after 90 mins measured after dialysis by FRET-based assay relative to 6-(4,5-dihydro-1H-imidazol-2-yl)-2-(4-(4-(4,5-dihydro-1H-imidazol-2-yl)phenoxy)phenyl)-1H-indole
Outline: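 BoNT/A LC was co-incubated with inhibitor or a DMSO-equivalent control at 37 °C for 90 min. Samples were then dialysed (3,500 MWCO) against 20 mM HEPES pH 7.4, 10% glycerol, 0.05% Tween-20 for 20–24 h at 2–8 °C. Remaining activity was measured by the standard FRET assay.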

[9] = target: T1, Botulinum neurotoxin type A; assay: Inhibition of Clostridium botulinum BoNT/A light chain after 40 mins by HPLC assay
Outline: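 Incubation was at 37 °C for 40 min with 6 nM BoNT/A LC and 60 μM 17-mer SNAPtide substrate. Samples were separated by reverse-phase C18 HPLC, effluent was monitored at 365 nm, and peaks were quantified by integration.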

[10] = target: Botulinum neurotoxin type A (Clostridium botulinum) (UniProt P0DPI0); assay: Inhibition of Clostridium botulinum BoNT/A light chain-mediated SNAP-25 substrate cleavage preincubated for 15 mins in presence of zinc ion before substrate addition by FRET assay; outline: as §1
[11] = target: Botulinum neurotoxin type A (Clostridium botulinum) (UniProt P0DPI0); assay: Ratio of Kinact to Ki for clostridium botulinum BoNT/A light chain
Outline: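 BoNT/A LC was incubated with selected inhibitor concentrations for various times. Remaining activity was then measured by the FRET assay, and kobs/[I] was derived from the plotted data using a published method.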

[12] = target: T5, Lethal factor (Bacillus anthracis) (UniProt P15917); assay: Inhibition of Bacillus anthracis lethal factor using MCA-KKVYPYPME[dnp]Kamide peptide substrate at 100 uM after 30 mins by FRET assay
T5 sequence (whole entry): T2 sequence (P15917 whole entry)

T1 sequence (P0DPI0 2-448 limits assumed): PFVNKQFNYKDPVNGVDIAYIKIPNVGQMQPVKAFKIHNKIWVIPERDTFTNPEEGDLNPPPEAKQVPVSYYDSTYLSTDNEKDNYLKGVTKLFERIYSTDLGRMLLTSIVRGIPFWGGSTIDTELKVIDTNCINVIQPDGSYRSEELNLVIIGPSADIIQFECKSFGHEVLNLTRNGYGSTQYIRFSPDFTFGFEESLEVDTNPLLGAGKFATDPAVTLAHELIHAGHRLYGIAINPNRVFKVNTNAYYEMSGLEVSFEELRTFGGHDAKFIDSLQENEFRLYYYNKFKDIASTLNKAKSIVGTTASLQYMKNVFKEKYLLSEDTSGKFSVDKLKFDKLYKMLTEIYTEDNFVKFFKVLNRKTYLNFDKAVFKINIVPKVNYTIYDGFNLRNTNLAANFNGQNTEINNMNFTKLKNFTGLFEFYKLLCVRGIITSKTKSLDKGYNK
Chain of Botulinum neurotoxin type A (Clostridium botulinum) (P0DPI0 2-448 limits assumed): as above
Chain of 72 kDa type IV collagenase (P08253 whole entry): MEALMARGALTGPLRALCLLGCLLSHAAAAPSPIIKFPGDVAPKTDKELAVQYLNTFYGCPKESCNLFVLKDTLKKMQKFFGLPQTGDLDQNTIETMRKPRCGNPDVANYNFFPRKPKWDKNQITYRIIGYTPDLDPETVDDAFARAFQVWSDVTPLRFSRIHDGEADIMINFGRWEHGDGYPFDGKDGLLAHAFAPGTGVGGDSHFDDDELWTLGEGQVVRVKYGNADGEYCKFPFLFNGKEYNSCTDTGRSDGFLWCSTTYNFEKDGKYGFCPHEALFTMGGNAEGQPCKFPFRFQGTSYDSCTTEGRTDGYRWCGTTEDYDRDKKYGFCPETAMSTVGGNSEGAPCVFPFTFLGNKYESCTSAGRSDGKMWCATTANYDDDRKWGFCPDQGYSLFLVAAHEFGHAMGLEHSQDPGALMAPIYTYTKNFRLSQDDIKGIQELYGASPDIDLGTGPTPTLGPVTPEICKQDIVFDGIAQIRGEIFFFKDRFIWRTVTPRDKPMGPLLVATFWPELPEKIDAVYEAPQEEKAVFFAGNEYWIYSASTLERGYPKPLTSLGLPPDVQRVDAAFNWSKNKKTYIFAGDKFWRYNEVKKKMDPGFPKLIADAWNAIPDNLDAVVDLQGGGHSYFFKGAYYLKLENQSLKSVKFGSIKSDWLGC
Chain of Matrix metalloproteinase-9 (P14780 whole entry): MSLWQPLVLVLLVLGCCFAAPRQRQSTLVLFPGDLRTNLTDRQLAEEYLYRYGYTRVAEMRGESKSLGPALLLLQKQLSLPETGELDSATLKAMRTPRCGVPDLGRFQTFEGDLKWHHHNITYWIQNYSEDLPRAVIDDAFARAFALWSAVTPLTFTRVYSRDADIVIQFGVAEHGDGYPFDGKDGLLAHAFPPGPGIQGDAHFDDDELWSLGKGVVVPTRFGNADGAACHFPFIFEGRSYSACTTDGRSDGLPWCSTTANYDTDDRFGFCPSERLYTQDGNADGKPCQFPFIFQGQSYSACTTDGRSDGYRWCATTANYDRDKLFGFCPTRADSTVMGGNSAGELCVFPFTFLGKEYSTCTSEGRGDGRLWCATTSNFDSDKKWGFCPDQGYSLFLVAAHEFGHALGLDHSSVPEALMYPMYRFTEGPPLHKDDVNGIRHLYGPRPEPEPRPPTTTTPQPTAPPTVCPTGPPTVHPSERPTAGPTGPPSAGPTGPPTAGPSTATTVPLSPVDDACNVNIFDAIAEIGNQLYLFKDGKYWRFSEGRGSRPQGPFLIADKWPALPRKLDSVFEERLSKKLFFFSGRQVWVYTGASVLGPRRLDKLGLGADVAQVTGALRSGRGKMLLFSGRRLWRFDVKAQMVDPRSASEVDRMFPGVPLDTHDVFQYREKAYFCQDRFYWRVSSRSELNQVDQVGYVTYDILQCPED

| Compound | IC50 [1] | IC50 (Lethal factor) | further results |
| --- | --- | --- | --- |
| N#C/C(=C\c1ccc(-c2cccs2)o1)c1nc2ccccc2[nH]1 | > 100 µM | > 100 µM | – |
| COc1ccc(/C=C(\C#N)c2nc3ccccc3[nH]2)cc1I | 7.2 µM | 74 µM | IC50 [2]: > 100 µM; inhibition [3]: < 10%; inhibition [4]: inactive; IC50 [5]: > 100 µM; IC50 (Interstitial collagenase): > 100 µM; IC50 [6]: > 100 µM; inhibition [7]: inactive; Ratio [8]: 0.99; IC50 [9]: 10 µM; inhibition [10]: Active; Ratio [11]: 979 M⁻¹ s⁻¹ |
| Cc1c(/C=C(\C#N)c2nc3ccccc3[nH]2)sc2ccccc12 | > 100 µM | > 100 µM | – |
| N#C/C(=C\c1ccc(-c2cccs2)s1)c1ccc2ccccc2n1 | > 100 µM | > 100 µM | – |
| N#C/C(=C\c1ccc(-c2ccccc2)cc1)c1nc2ccccc2[nH]1 | 86 µM | > 100 µM | – |
| COc1ccc(/C=C(\C#N)c2nc3ccccc3[nH]2)cc1F | > 100 µM | > 100 µM | – |
| N#C/C(=C\c1ccc(-c2cccs2)s1)c1nc2ccccc2s1 | > 100 µM | > 100 µM | – |
| N=C(N)c1ccc(Oc2ccc(-c3cc4ccc(C(=N)N)cc4[nH]3)cc2)cc1 | – | – | inhibition [3]: 42% |
| COc1cc(/C=C(\C#N)c2nc3ccccc3[nH]2)cc(Cl)c1O | 59 µM | > 100 µM | – |
| N#C/C(=C\c1ccc(-c2ccco2)s1)c1nc2ccccc2[nH]1 | 59 µM | > 100 µM | – |
| N#C/C(=C\c1c[nH]c2ccc(Br)cc12)c1nc2ccccc2[nH]1 | > 100 µM | – | inhibition [12]: 60% |
| COc1ccc(/C=C(\C#N)c2nc3ccccc3[nH]2)cc1Cl | > 100 µM | > 100 µM | – |
| N#C/C(=C\c1c[nH]c2c1ccc1ccccc12)c1nc2ccccc2[nH]1 | > 100 µM | > 100 µM | – |
